Measured values taken from article PMC5963734 (Neuron, 2018).

System: PSD-95 - α-actinin interaction
Experiment: Competition of co-IP of α-actinin with PSD-95 from brain lysates
Design: species or system rat
Details: added to Triton X-100 brain lysate during IP of PSD-95; Figure 3D
Outline: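 Adult rat brain (1 g) homogenised on ice in buffer A (150 mM NaCl, 10 mM HEPES, 10 mM EDTA, 10 mM EGTA, pH 7.4) with protease inhibitors and 1% Triton X-100, then cleared at 250,000 × g for 30 min. Competitors added: PSD-95 peptide 1-13, GST-PSD-95 1-64, peptide 15-36, or Ca2+ plus CaM. Per IP, 1 mg protein, 1 μg PSD-95 antibody and protein G-Sepharose, 4 h at 4 °C; three washes.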

B1: GST-PSD-95 1-64 (N-term): GST fusion protein of the N-terminal 64 residues of PSD-95 (protein)
chain: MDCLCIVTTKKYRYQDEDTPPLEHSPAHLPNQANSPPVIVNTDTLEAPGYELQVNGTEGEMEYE
modifications: left off: GST, N-terminal, kept
  disruption of co-IP of α-actinin with PSD-95: disrupted
